From ChEMBL document CHEMBL1142890, “Structure-antibacterial activity of arylcarbonyl- and arylsulfonyl-piperazine 5-triazolylmethyl oxazolidinones” (2007)
In brackets after ≈: the same amount, converted by molar mass.

How the values were obtained:
Enterococcus [1] = experiment: Antimicrobial activity against vancomycin-resistant Enterococcus by agar dilution method; format: functional
How it was run: (§1)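 Agar dilution per CLSI on Mueller-Hinton agar, test agents at 0.12 to 8 µg/ml; test compounds dissolved in 20% water in DMSO, linezolid in 40% water in ethanol, vancomycin in water. Clinical isolates inoculated at final 10^7 CFU/ml, incubated 35 °C for 18 h. MIC = lowest concentration completely inhibiting growth; reported as range across isolates.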

Staphylococcus aureus [2] = experiment: Antimicrobial activity against Staphylococcus aureus ATCC 25923 by agar dilution method
Haemophilus influenzae = experiment: Antimicrobial activity against Haemophilus influenzae; format: functional
Staphylococcus aureus [3] = experiment: Antimicrobial activity against methicillin-susceptible Staphylococcus aureus by agar dilution method; format: functional; how it was run: as §1
Streptococcus pneumoniae = experiment: Antimicrobial activity against Streptococcus pneumoniae by agar dilution method; format: functional
How it was run: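 Agar dilution per CLSI on Mueller–Hinton agar holding drug dilutions from 0.12 to 8 µg/ml. Staphylococci and enterococci tested on plain MH agar, S. pneumoniae on MH agar with 5% sheep blood. Test compounds dissolved in 20% water in DMSO. Inoculum 10⁷ CFU/ml, incubated 35 °C for 18 h. MIC was the lowest concentration giving complete growth inhibition.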

Enterococcus [4] = experiment: Antimicrobial activity against vancomycin-sensitive Enterococcus by agar dilution method; format: functional; how it was run: as §1
Staphylococcus aureus [5] = experiment: Antimicrobial activity against Staphylococcus aureus ATCC 25922 in presence of 50% human plasma […]; format: functional; conditions: ATCC 25923, Plasma, in the assay text read “ATCC 25923” for “ATCC 25922”
How it was run: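 S. aureus ATCC 25923 tested in Mueller–Hinton broth supplemented with 50% human plasma. Test compounds dissolved in 20% water in DMSO. Inoculum 10⁷ CFU/ml, incubated 35 °C for 18 h. MIC was the lowest concentration completely inhibiting growth.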

Staphylococcus aureus [6] = experiment: Antimicrobial activity against methicillin-resistant Staphylococcus aureus by agar dilution method; format: functional; how it was run: as §1
Staphylococcus [7] = experiment: Antimicrobial activity against methicillin-resistant coagulase-negative Staphylococcus by agar dilution method; format: functional; how it was run: as §1
Escherichia coli = experiment: Antimicrobial activity against Escherichia coli ATCC 25922; format: functional
Moraxella catarrhalis = experiment: Antimicrobial activity against Moraxella catarrhalis; format: functional
Staphylococcus [8] = experiment: Antimicrobial activity against methicillin-susceptible coagulase-negative staphylococcus by agar dilution method; format: functional; how it was run: as §1

Compound | MIC (Enterococcus [1]) [µg/mL] | MIC (Staphylococcus aureus [2]) [µg/mL] | MIC (Haemophilus influenzae) [µg/mL] | MIC (Staphylococcus aureus [3]) [µg/mL] | MIC (Streptococcus pneumoniae) [µg/mL] | MIC (Enterococcus [4]) [µg/mL] | MIC (Staphylococcus aureus [5]) [µg/mL] | MIC (Staphylococcus aureus [6]) [µg/mL] | MIC (Staphylococcus [7]) [µg/mL] | MIC (Escherichia coli) [µg/mL] | MIC (Moraxella catarrhalis) [µg/mL] | MIC (Staphylococcus [8]) [µg/mL]
O=C(c1ccccc1[N+](=O)[O-])N1CCN(c2ccc(N3C[C@H](Cn4ccnn4)OC3=O)cc2F)CC1 | 1 (≈ 2.02 µM) | 2 (≈ 4.04 µM) | ≥ 8 | 1 (≈ 2.02 µM) | 0.5 (≈ 1.01 µM) | 2 (≈ 4.04 µM) | 2 | 0.5 (≈ 1.01 µM) | 1 (≈ 2.02 µM) | ≥ 8 | ≥ 8 | 1 (≈ 2.02 µM)
O=C1O[C@@H](Cn2ccnn2)CN1c1ccc(N2CCOCC2)c(F)c1 | 1 (≈ 2.88 µM) | 1 (≈ 2.88 µM) | ≥ 8 | 0.5 (≈ 1.44 µM) | 0.5 (≈ 1.44 µM) | 0.5 (≈ 1.44 µM) | 1 | 0.5 (≈ 1.44 µM) | 0.5 (≈ 1.44 µM) | ≥ 8 | ≥ 8 | 0.5 (≈ 1.44 µM)
O=C(c1cccc([N+](=O)[O-])c1)N1CCN(c2ccc(N3C[C@H](Cn4ccnn4)OC3=O)cc2F)CC1 | 0.5 (≈ 1.01 µM) | 2 (≈ 4.04 µM) | ≥ 8 | 0.25 (≈ 0.505 µM) | 0.25 (≈ 0.505 µM) | 0.5 (≈ 1.01 µM) | 2 | 0.25 (≈ 0.505 µM) | 0.25 (≈ 0.505 µM) | ≥ 8 | ≥ 8 | 0.5 (≈ 1.01 µM)
CN[C@H](CC(C)C)C(=O)N[C@H]1C(=O)N[C@@H](CC(N)=O)C(=O)N[C@H]2C(=O)N[C@H]3C(=O)N[C@H](C(=O)N[C@H](C(=O)O)c4cc(O)cc(O)c4-c4cc3ccc4O)[C@H](O)c3ccc(c(Cl)c3)Oc3cc2cc(c3O[C@@H]2O[C@H](CO)[C@@H](O)[C@H](O)[C@H]2O[C@H]2C[C@](C)(N)[C@H](O)[C@H](C)O2)Oc2ccc(cc2Cl)[C@H]1O [VANCOMYCIN] | > 64 |  | ≥ 8 |  | 0.5 (≈ 0.345 µM) | 0.25 (≈ 0.173 µM) |  |  | 1 (≈ 0.69 µM) | ≥ 8 | ≥ 8 | 1 (≈ 0.69 µM)
O=C(c1ccncc1)N1CCN(c2ccc(N3C[C@H](Cn4ccnn4)OC3=O)cc2F)CC1 | 0.5 (≈ 1.11 µM) | 1 (≈ 2.22 µM) | ≥ 8 | 0.5 (≈ 1.11 µM) | 1 (≈ 2.22 µM) | 1 (≈ 2.22 µM) | 8 | 0.5 (≈ 1.11 µM) | 0.5 (≈ 1.11 µM) | ≥ 8 | ≥ 8 | 0.25 (≈ 0.554 µM)
COc1ccc(C(=O)N2CCN(c3ccc(N4C[C@H](Cn5ccnn5)OC4=O)cc3F)CC2)cc1 | 1 (≈ 2.08 µM) | 2 (≈ 4.16 µM) | ≥ 8 | 1 (≈ 2.08 µM) | 0.5 (≈ 1.04 µM) | 1 (≈ 2.08 µM) | 8 | 0.5 (≈ 1.04 µM) | 1 (≈ 2.08 µM) | ≥ 8 | ≥ 8 | 0.5 (≈ 1.04 µM)
Cc1ccccc1C(=O)N1CCN(c2ccc(N3C[C@H](Cn4ccnn4)OC3=O)cc2F)CC1 | 1 (≈ 2.15 µM) | 2 (≈ 4.31 µM) | ≥ 8 | 0.5 (≈ 1.08 µM) | 1 (≈ 2.15 µM) | 1 (≈ 2.15 µM) | 8 | 0.5 (≈ 1.08 µM) | 0.5 (≈ 1.08 µM) | ≥ 8 | ≥ 8 | 0.5 (≈ 1.08 µM)
O=C(c1ccc(Cl)cc1)N1CCN(c2ccc(N3C[C@H](Cn4ccnn4)OC3=O)cc2F)CC1 | 0.5 (≈ 1.03 µM) | 0.5 (≈ 1.03 µM) | ≥ 8 | 0.25 (≈ 0.516 µM) | 1 (≈ 2.06 µM) | 0.5 (≈ 1.03 µM) | 8 | 0.25 (≈ 0.516 µM) | 0.12 (≈ 0.247 µM) | ≥ 8 | ≥ 8 | 0.12 (≈ 0.247 µM)
Cc1ccc(S(=O)(=O)N2CCN(c3ccc(N4C[C@H](Cn5ccnn5)OC4=O)cc3F)CC2)cc1 |  | > 8 | ≥ 8 | > 8 | 2 (≈ 4 µM) | > 8 | > 8 |  |  | ≥ 8 | ≥ 8 | > 8
COc1cccc(C(=O)N2CCN(c3ccc(N4C[C@H](Cn5ccnn5)OC4=O)cc3F)CC2)c1 | 0.5 (≈ 1.04 µM) | 2 (≈ 4.16 µM) | ≥ 8 | 0.25 (≈ 0.52 µM) | 0.25 (≈ 0.52 µM) | 0.5 (≈ 1.04 µM) | 4 | 0.25 (≈ 0.52 µM) | 0.25 (≈ 0.52 µM) | ≥ 8 | ≥ 8 | 0.25 (≈ 0.52 µM)
O=C(c1cccs1)N1CCN(c2ccc(N3C[C@H](Cn4ccnn4)OC3=O)cc2F)CC1 | 0.5 (≈ 1.1 µM) | 0.5 (≈ 1.1 µM) | ≥ 8 | 0.5 (≈ 1.1 µM) | 0.25 (≈ 0.548 µM) | 0.5 (≈ 1.1 µM) | 4 | 0.5 (≈ 1.1 µM) | 0.25 (≈ 0.548 µM) | ≥ 8 | ≥ 8 | 0.25 (≈ 0.548 µM)
